Legend:
[1] = test system: Fusarium oxysporum f. sp. niveum; assay: Stimulation of proteinase activity in Fusarium oxysporum f. sp. niveum at 1600 mg/L measured 7 days post compound treatment (reference value: 0.42 +/- 0.2 U//min/ml); assay type: functional
[2] = test system: Fusarium oxysporum f. sp. niveum; assay: Growth inhibition of Fusarium oxysporum f. sp. niveum assessed as mycelium dry weight at 1600 mg/L measured 7 days post compound treatment (reference value: 0.22 +/- 0.01 g); assay type: functional
Outline: (§1)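 Strain NJAUS-1 was grown in 30 mL potato dextrose broth (pH 4.5, HCl), inoculated with a 5 mm plug from a 7-day PDA culture. Flasks were shaken at 170 rpm, 28 °C, for 7 days. Mycelium was filtered and dried at 80 °C for 12 h to constant dry weight. Cinnamic acid was tested at 200–1600 mg L-1; controls received sterile water. Three replicates, mean ± SE.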

[3] = test system: Fusarium oxysporum f. sp. niveum; assay: Growth inhibition of Fusarium oxysporum f. sp. niveum assessed as colony diameter at 1600 mg/L measured 7 days post compound treatment (reference value: 7.0 +/- 0.63 cm); assay type: functional
[4] = test system: Fusarium oxysporum f. sp. niveum; assay: Stimulation of cellulase activity in Fusarium oxysporum f. sp. niveum at 1600 mg/L measured 7 days post compound treatment by DNS method; assay type: functional
[5] = test system: Fusarium oxysporum f. sp. niveum; assay: Stimulation of amylase activity in Fusarium oxysporum f. sp. niveum at 1600 mg/L measured 7 days post compound treatment by DNS method (reference value: 3.7 +/- 0.5 umol/min/ml); assay type: functional
[6] = test system: Fusarium oxysporum f. sp. niveum; assay: Growth inhibition of Fusarium oxysporum f. sp. niveum assessed as reduction in hyphal growth measured 7 days post compound treatment; assay type: functional, organism-based
Neurospora crassa = assay: Growth inhibition of Neurospora crassa assessed as inhibition of mycelial growth at 200 mg/L; assay type: functional; settings: read-out: GI
[7] = test system: Fusarium oxysporum f. sp. niveum; assay: Stimulation of pectinase activity in Fusarium oxysporum f. sp. niveum at 1600 mg/L measured 7 days post compound treatment by DNS method (reference value: 0.01 +/- 0.0 U//ml/min); assay type: functional
[8] = test system: Fusarium oxysporum f. sp. niveum; assay: Growth inhibition of Fusarium oxysporum f. sp. niveum assessed as reduction in sporulation measured 7 days post compound treatment; assay type: functional, organism-based
Outline: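 FON was grown 7 days in modified Bilay and Joffe's medium (4.0 g sodium carboxymethyl cellulose, pH 4) with cinnamic acid at 200–1600 mg L-1 or a water control. Broth was diluted 10-5–10-7, and 0.1 mL was spread on PDA and incubated in the dark at 28 °C for 4 days. Colonies were counted and converted to conidia per culture. Three replicates, mean ± SE.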

[9] = test system: Fusarium oxysporum f. sp. niveum; assay: Growth inhibition of Fusarium oxysporum f. sp. niveum assessed as reduction in conidial germination measured […]; assay type: functional, organism-based
Outline: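 Conidia came from a 7-day liquid culture (28 °C), collected by filtration and diluted in sterile water. 0.1 mL was spread on 2% water agar plates containing cinnamic acid (200–1600 mg L-1; water control) and incubated at 28 °C for 3 days. Colonies were counted daily. Three replicate plates per treatment.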

[10] = test system: Fusarium oxysporum f. sp. niveum; assay: Stimulation of proteinase activity in Fusarium oxysporum f. sp. niveum at 1600 mg/L measured 7 days post compound treatment by Tseng and Mount method
[11] = test system: Fusarium oxysporum f. sp. niveum; assay: Stimulation of mycotoxin production in Fusarium oxysporum f. sp. niveum at 1600 mg/L measured 7 days post compound treatment by spectrophotometry (reference value: 26.9 +/- 4.9 ug/mL); assay type: functional
[12] = test system: Fusarium oxysporum f. sp. niveum; assay: Stimulation of amylase activity in Fusarium oxysporum f. sp. niveum at 400 mg/L measured 7 days post compound treatment by DNS method (reference value: 3.7 +/- 0.5 umol/min/ml); assay type: functional
[13] = test system: Fusarium oxysporum f. sp. niveum; assay: Stimulation of proteinase activity in Fusarium oxysporum f. sp. niveum at 1600 mg/L measured 7 days post compound treatment; assay type: functional
[14] = test system: Fusarium oxysporum f. sp. niveum; assay: Stimulation of cellulase activity in Fusarium oxysporum f. sp. niveum at 1600 mg/L measured 7 days post compound treatment by DNS method (reference value: 0.03 +/- 0.1 umol/min/ml); assay type: functional
[15] = test system: Fusarium oxysporum f. sp. niveum; assay: Growth inhibition of Fusarium oxysporum f. sp. niveum assessed as inhibition of mycelium dry weight at 1600 mg/L measured 7 days post compound treatment; assay type: functional; settings: 168 h; outline: as §1

O=C(O)/C=C/c1ccccc1 [CINNAMIC ACID]
Activity [1]: 3.21 U/min/ml | Activity [2]: 0.08 g | Activity [3]: 0 cm | Activity [4]: 2006% | Activity [5]: 4.6 µmol/min/mL | growth inhibition (GI) [6]: Dose-dependent effect | inhibition of growth at 200 µg/mL (Neurospora crassa): 94% | Activity [7]: 0.052 U/ml/min | growth inhibition (GI) [8]: Dose-dependent effect | growth inhibition (GI) [9]: Dose-dependent effect | Activity [10]: 760% | Activity [11]: 13.25 µg/mL | Activity [12]: 5.2 µmol/min/mL | Activity [13]: 760% | Activity [14]: 0.33 µmol/min/mL | inhibition at 1600 µg/mL [15]: 63.3%

Reference: ChEMBL document CHEMBL3044620, “Cinnamic acid inhibits growth but stimulates production of pathogenesis factors by in vitro cultures of Fusarium oxysporum f.sp. niveum” (2008)
